Screening results deposited in PubChem by several laboratories.
Only some compounds are listed: those with a hit (about 1.4% of all), similar ones and a draw of the others.
CAL PDZ FP-1 = inhibitors of human CAL PDZ peptide binding; AID 504414; purified CAL PDZ, TMR-peptide fluorescence polarization, 1 h; 330,000 compounds, 0.02% hits; inhibition, % at 20 µM; Q9HD26;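 active means highest replicate inhibition of at least 40%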
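material = purified tagged CAL PDZ domain construct (CerCALP) | buffer or medium = sodium phosphate/NaCl buffer pH 7.4 with TCEP, IgG, Thesit | reagent = TMR-labelled reporter peptide T*-PRC34 bound in PDZ groove | incubation = 1 h room-temperature incubation prior to read | measured by = fluorescence polarization (mP) | evaluation = percent inhibition from loss of millipolarization | control set = unlabelled peptide and DMSO controls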
Dyrk1A ADPGlo = Dyrk1A (rat) kinase inhibition | Q63470 | ADP-Glo luminescence, NFATc1 peptide | inhibition, % at 12.5 µM | 310,000 compounds, 0.43% hits | AID 504441; in the data active means inhibition above about 50%
CAL PDZ FP-2 = inhibitors of human CAL PDZ peptide binding | Q9HD26 | purified CAL PDZ, TMR-peptide fluorescence polarization, 1 h | inhibition, % at 24.9 µM | 300,000 compounds, 0.92% hits | AID 602252;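 active means mean inhibition of at least 30% with at least half of replicates also reaching 30%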
CDK5 inh = blocks human CDK5/p35 kinase activity; 330,000 compounds, 0.01% hits; Q00535+Q15078; inhibition, % at 10 µM; Recombinant CDK5/p35, ADP-Glo luminescence, 60 min; AID 488839;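 active means highest replicate inhibition of at least 50% and at least 75% of replicates reaching 50%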
Target sequence (Q00535 whole entry, looked up): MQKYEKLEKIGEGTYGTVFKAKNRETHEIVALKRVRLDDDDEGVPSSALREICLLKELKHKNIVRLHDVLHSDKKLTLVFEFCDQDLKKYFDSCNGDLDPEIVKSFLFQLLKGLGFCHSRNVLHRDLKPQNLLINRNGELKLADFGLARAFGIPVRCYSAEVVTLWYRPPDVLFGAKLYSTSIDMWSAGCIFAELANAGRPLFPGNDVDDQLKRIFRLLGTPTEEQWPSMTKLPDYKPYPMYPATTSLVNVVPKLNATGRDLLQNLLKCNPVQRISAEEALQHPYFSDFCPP
Target sequence (Q15078 whole entry, looked up): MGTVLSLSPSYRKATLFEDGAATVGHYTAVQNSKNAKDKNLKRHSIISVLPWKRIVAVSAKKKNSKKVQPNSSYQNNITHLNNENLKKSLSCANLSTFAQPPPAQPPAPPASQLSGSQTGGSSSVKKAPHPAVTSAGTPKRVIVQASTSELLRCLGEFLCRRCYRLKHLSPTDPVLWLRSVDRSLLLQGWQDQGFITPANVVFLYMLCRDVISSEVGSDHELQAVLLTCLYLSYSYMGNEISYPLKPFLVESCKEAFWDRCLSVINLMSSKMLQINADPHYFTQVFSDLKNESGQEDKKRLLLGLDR
TbMetRS inhib = blocks T. brucei methionyl-tRNA synthetase activity; purified T. brucei MetRS, ATP depletion, Kinase-Glo luminescence; inhibition, % at 11.9 µM; 360,000 compounds, 0.4% hits;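 active means inhibition above a per-plate cutoff of the control wells' mean inhibition plus 3 SD, cut at about 5.5% in these data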
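Material – parasite MetRS enzyme · Medium – HEPES-MgCl2-KCl buffer plus DTT, spermine, BSA, pyrophosphatase · Reagent – ATP, methionine and E. coli bulk tRNA substrates · Times – 15 min enzyme-compound preincubation, 2 h reaction, 10 min detection, 25 °C · Measured by – luminescence of leftover ATP · Evaluation – percent inhibition relative to median high and low control wells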
PvdQ acylase = blocks Pseudomonas aeruginosa PvdQ acylase activity. purified PvdQ acylase, fluorescence plate reader. inhibition, % at 10 µM. 340,000 compounds, 0.063% hits; in the data active means inhibition above about 30%, passing the limit was not always enough
A number is an active result; i = inactive; nt = no result given; + = active, no number.

SMILES	CAL PDZ FP-1	Dyrk1A ADPGlo	CAL PDZ FP-2	CDK5 inh	TbMetRS inhib	PvdQ acylase
COc1ccccc1-[n+]1c(C)cc(/C=C2\Sc3ccccc3N2C)cc1C	i	i	53	i	i	i
Cc1n[nH]c(C)c1N=Nc1ccc(Br)cc1	i	i	i	i	i	i
C/C(CC(=O)Nc1ccccc1C(F)(F)F)=N\NC(=O)c1cnccn1	i	i	i	i	i	i
CC(=O)c1cccc(-c2ccnc3c2CC(C(=O)Nc2ccc(C(C)C)cc2)O3)c1 (stereo unspecified)	nt	nt	nt	nt	i	nt
COc1ccc(OC(C)C(=O)NCc2cccnc2)cc1 (stereo unspecified)	nt	nt	46	i	i	i
CC1CCC(NC(=O)CCN2C(=O)C3CC=CCC3C2=O)CC1 (stereo unspecified)	i	i	67	i	i	i
Cc1ccc(NS(=O)(=O)c2cccc(C(=O)NC3CCN(Cc4ccccc4)CC3)c2)cc1	i	i	89.0	i	i	i
Cc1ccc(CC(=O)Nc2ccc(S(=O)(=O)Nc3ncccn3)cc2)cc1	i	i	i	i	i	i
O=C(O)Cc1sc(Nc2cccc3ccccc23)nc1-c1ccc(Cl)cc1	nt	i	62	i	i	i
COC(=O)c1cc(-c2cccc(OC)c2)on1	i	i	i	i	i	47
CCOC(=O)C(=C1Nc2ccccc2N1)n1c(-c2cccnc2)nc2ccccc21	nt	nt	nt	nt	i	nt
COC(=O)c1ccc(OCC(O)CN2CCc3cc(OC)c(OC)cc3C2c2ccccc2)cc1 (stereo unspecified)	i	i	76	i	i	i
COc1ccc(S(=O)(=O)N2CCC[C@H]2C(=O)NCc2ccc(Cl)cc2)cc1	i	i	71	i	i	i
CCOc1ccc(S(=O)(=O)Nc2cccc(Cl)c2)cc1	i	i	i	i	i	i
CN(C)CCC(C(=O)c1ccccc1)c1ccncc1 (stereo unspecified)	i	i	i	i	i	i
CC1(C(=O)NS(=O)(=O)c2ccc(Cl)s2)CCN1C(=O)C1CCCCC1 (stereo unspecified)	nt	nt	nt	nt	i	nt
COc1cccc(-c2cc(C(=O)Nc3ccn(Cc4ccc(C)cc4)n3)no2)c1	nt	i	38	i	i	i
O=C(NCC1CCCO1)c1ccc2c(=O)n(Cc3ccco3)c(SCC(=O)N3CCCC3)nc2c1 (stereo unspecified)	nt	i	79	i	i	i
Cc1ccccc1-c1cnc(C(O)c2ccc(Cl)c(F)c2)[nH]1 (stereo unspecified)	nt	nt	nt	nt	i	nt
O=C(NC(=S)Nc1ccccc1)c1cncc(C#Cc2ccccc2)c1	i	i	45	i	i	i
CC1(C(=O)NS(=O)(=O)c2ccc3c(c2)CCO3)CCN1C(=O)C1(c2ccc(Cl)cc2)CCC1 (stereo unspecified)	nt	nt	nt	nt	i	nt
COc1ccc(NC2CCCN(C(=O)c3csc(C(C)C)n3)C2)cc1OC (stereo unspecified)	i	i	i	i	i	i
O=C(c1[nH]c(C(F)(F)F)nc1-c1ccccc1)N1CCN(c2cccc(C(F)(F)F)n2)CC1	nt	nt	nt	nt	i	nt
CC(C)[C@H](NC(=O)[C@@H]1Cc2c([nH]c3ccccc23)C2c3ccccc3C(=O)N21)C(=O)N1CCC[C@H]1C(=O)O (stereo partly specified)	nt	nt	nt	nt	i	nt
O=C(Nc1ccn(C2CCC(CO)O2)c(=O)n1)c1ccccc1 (stereo unspecified)	nt	nt	nt	nt	i	nt
SMILES	CAL PDZ FP-1	Dyrk1A ADPGlo	CAL PDZ FP-2	CDK5 inh	TbMetRS inhib	PvdQ acylase
CC1CN(S(=O)(=O)c2ccc(CN3C(=O)c4cccnc4C3=O)cc2)c2ccccc2O1 (stereo unspecified)	i	i	i	i	i	i
Cc1cc(NC(=O)CCN2C(=O)C3C4CCC(C4)C3C2=O)cc(C)c1Br (stereo unspecified)	i	i	i	i	i	i
O=C(Nc1nc2n(n1)C(c1ccc(F)cc1)CC(c1ccccc1)N2)c1ccco1 (stereo unspecified)	i	i	38	i	i	i
COC(=O)c1ccc(NC(=O)c2c(C(=O)Nc3ccccc3)sc3nc(C)cc(=O)n23)cc1	i	i	98.8	i	i	i
O=C1NC[C@H](CCCCN2CCN(CC3CCCCC3)C(=O)C2=O)N(CC2CCCCC2)C1=O	nt	nt	nt	nt	i	nt
Cc1nnc(SCC(=O)NC(C)(C)C)n1NCc1ccc(N(C)C)cc1	i	i	74	i	i	i
O=C(NCCNC(=O)c1ccc(-c2cc(Cl)ccc2Cl)o1)c1cnccn1	nt	nt	nt	nt	i	nt
CC(C)NC(=O)C1(C)CSCC(=O)N1CCCN1CCOCC1 (stereo unspecified)	nt	nt	nt	nt	i	nt
C=CCOC(=O)c1ccc(-n2cnc(C)n2)nc1	i	i	i	i	i	71
COc1cc(C(=O)NCC2CCCCC2)cc(OC)c1OC	i	i	65	i	i	i
COc1ccc(OCCN2CCC(C(=O)NC(c3ccc(Cl)cc3)c3ncccc3C)CC2)cc1 (stereo unspecified)	nt	nt	nt	nt	i	nt
O=C(COC(=O)Cc1ccc(Cl)cc1)NCc1ccc2c(c1)OCO2	i	i	i	i	i	i
CCN1CCN(C(=S)Nc2ccsc2C(=O)OC)CC1	i	i	i	i	i	i
O=C(NNS(=O)(=O)c1ccccc1)c1ccccc1-n1cccc1	i	i	41	i	i	i
CCOC(=O)C1(C(F)(F)F)N=C(c2ccccc2F)OC(N(C)C)=N1 (stereo unspecified)	i	i	i	i	i	i
COC(=O)c1sccc1NC(=S)N1CCN(C)CC1	i	nt	+	i	i	i
COC(=O)/C=C1\SC(=Nc2ccc(Cl)c(Cl)c2)NC1=O	i	i	i	i	i	i
COC(=O)CCC(=O)N1CCOCCOCCOCC1	i	i	40	i	i	i
CN(C)CCC(C(=O)c1ccccc1)c1ccccn1 (stereo unspecified)	i	i	85	i	i	i
CSc1ccc(S(=O)(=O)NCc2ccc(Cl)cc2Cl)cc1	i	i	nt	i	7.5	i
Cc1cccc(N(O)C(=O)Nc2cccc(Cl)c2)c1	i	i	31.3	i	i	i
COC(=O)c1ccc(NC(=O)CNc2ccccc2)cc1	i	nt	43	i	i	i
Cc1ccc(S(=O)(=O)N2CCOC2CNC(=O)C(=O)NCCc2ccccc2)cc1 (stereo unspecified)	i	i	33	i	i	i
CCOc1ccc(S(=O)(=O)N2CN3CCN(C3)C2)cc1	i	i	63	i	i	i
